Assay results from ChEMBL document CHEMBL1137710, “Synthesis and in vitro antitumor activity of new quinoxaline derivatives” (2009).

How the values were obtained:
Assay type in all cases: functional
[1] = system: MDA-MB-435; assay: Growth inhibition of human MDA-MB-435 cells after 48 hrs by sulforhodamine B assay; conditions: MDA-MB-435, 48 h
In short: (§1)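 NCI 60-human-tumor-cell-line panel, with compounds tested over a 5-log dose range. Values are taken from dose-response curves as log10 molar concentrations: GI50 is 50% net growth inhibition, TGI is total growth inhibition, and LC50 is 50% net cell death.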

[2] = Growth inhibition of human Hs 578T cells after 48 hrs by sulforhodamine B assay; in short: as §1
[3] = system: SF-295; assay: Growth inhibition of human SF295 cells after 48 hrs by sulforhodamine B assay; conditions: SF-295, 48 h; in short: as §1
[4] = system: CAKI-1; assay: Growth inhibition of human Caki1 cells after 48 hrs by sulforhodamine B assay; conditions: CAKI-1, 48 h; in short: as §1
[5] = system: SW-620; assay: Growth inhibition of human SW620 cells after 48 hrs by sulforhodamine B assay; conditions: SW-620, 48 h
In short: (§2)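 Run in the NCI 60-human-tumour-cell-line panel, tested over a 5-log dose range. Dose–response curves gave three values per cell line, each as a log10 molar concentration: GI50 (50% inhibition of net cell growth), TGI (total inhibition of net growth) and LC50 (50% net cell death). The mean graph midpoint is the arithmetic mean over all lines, with insensitive lines entered at the highest concentration tested.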

[6] = system: K562; assay: Growth inhibition of human K562 cells after 48 hrs by sulforhodamine B assay; conditions: K562, 48 h; in short: as §1
[7] = system: SK-MEL-28; assay: Growth inhibition of human SK-MEL-28 cells after 48 hrs by sulforhodamine B assay; conditions: SK-MEL-28, 48 h; in short: as §1
[8] = system: TK-10; assay: Growth inhibition of human TK10 cells after 48 hrs by sulforhodamine B assay; conditions: TK-10, 48 h; in short: as §2
[9] = system: U-251; assay: Growth inhibition of human U251 cells after 48 hrs by sulforhodamine B assay; conditions: U-251, 48 h; in short: as §2
[10] = system: OVCAR-4; assay: Growth inhibition of human OVCAR4 cells after 48 hrs by sulforhodamine B assay; conditions: OVCAR-4, 48 h; in short: as §1
[11] = system: LOX IMVI; assay: Growth inhibition of human LOXIMVI cells after 48 hrs by sulforhodamine B assay; in short: as §1
[12] = system: PC-3; assay: Growth inhibition of human PC3 cells after 48 hrs by sulforhodamine B assay; conditions: PC-3, 48 h; in short: as §1
[13] = system: MCF7; assay: Anticancer activity against human MCF7 cells assessed as cell growth at 100 uM after 48 hrs by sulforhodamine B assay; conditions: MCF7, 48 h, read-out: Activity
[14] = system: NCI/ADR-RES; assay: Growth inhibition of human NCI/ADR-RES cells after 48 hrs by sulforhodamine B assay; in short: as §1
[15] = system: SF-268; assay: Growth inhibition of human SF268 cells after 48 hrs by sulforhodamine B assay; conditions: SF-268, 48 h; in short: as §1
[16] = system: HCT-116; assay: Growth inhibition of human HCT116 cells after 48 hrs by sulforhodamine B assay; conditions: HCT-116, 48 h; in short: as §1
[17] = system: OVCAR-5; assay: Growth inhibition of human OVCAR5 cells after 48 hrs by sulforhodamine B assay; conditions: OVCAR-5, 48 h; in short: as §1
[18] = system: A549; assay: Growth inhibition of human A549 cells after 48 hrs by sulforhodamine B assay; conditions: A549, 48 h; in short: as §1
[19] = system: NCI-H460; assay: Anticancer activity against human NCI-H460 cells assessed as cell growth at 100 uM after 48 hrs by sulforhodamine B assay; conditions: NCI-H460, 48 h, read-out: Activity
[20] = system: SK-MEL-5; assay: Growth inhibition of human SK-MEL-5 cells after 48 hrs by sulforhodamine B assay; conditions: SK-MEL-5, 48 h; in short: as §1
[21] = system: IGROV-1; assay: Growth inhibition of human IGROV1 cells after 48 hrs by sulforhodamine B assay; conditions: IGROV-1, 48 h; in short: as §1
[22] = system: 786-0; assay: Growth inhibition of human 786-0 cells after 48 hrs by sulforhodamine B assay; conditions: 786-0, 48 h; in short: as §1
[23] = system: COLO 205; assay: Growth inhibition of human COLO205 cells after 48 hrs by sulforhodamine B assay; conditions: COLO 205, 48 h; in short: as §1
[24] = system: MDA-MB-231; assay: Growth inhibition of human MDA-MB-231 cells after 48 hrs by sulforhodamine B assay; conditions: MDA-MB-231, 48 h; in short: as §1
[25] = system: NCI-H522; assay: Growth inhibition of human NCI-H522 cells after 48 hrs by sulforhodamine B assay; conditions: NCI-H522, 48 h; in short: as §1
[26] = system: M14; assay: Growth inhibition of human M14 cells after 48 hrs by sulforhodamine B assay; conditions: M14, 48 h; in short: as §1
[27] = system: OVCAR-8; assay: Growth inhibition of human OVCAR8 cells after 48 hrs by sulforhodamine B assay; conditions: OVCAR-8, 48 h; in short: as §1
[28] = system: NCI-H322M; assay: Growth inhibition of human NCI-H322M cells after 48 hrs by sulforhodamine B assay; in short: as §1
[29] = system: DU-145; assay: Growth inhibition of human DU145 cells after 48 hrs by sulforhodamine B assay; conditions: DU-145, 48 h; in short: as §1
[30] = system: RXF 393; assay: Growth inhibition of human RXF393 cells after 48 hrs by sulforhodamine B assay; conditions: RXF 393, 48 h; in short: as §1
[31] = read-out: pLC50 (the source's name) (converted)

Compound: Nc1cc(N)c2nc(-c3ccccc3)c(Sc3ccc(Cl)c(Cl)c3)nc2c1
- GI50 [1]: 18.2 µM
- CC50 [1, 31]: > 100 µM
- TGI ([1]; read-out: pTGI (converted)): 60.3 µM
- GI50 [2]: 30.2 µM
- CC50 [2, 31]: > 100 µM
- TGI ([2]; read-out: pTGI (converted)): > 100 µM
- GI50 [3]: 17.8 µM
- LC50 (50% net cell kill) [3]: > 100 µM
- TGI ([3]; read-out: pTGI (converted)): 60.3 µM
- GI50 [4]: 15.1 µM
- CC50 [4, 31]: 89.1 µM
- TGI ([4]; read-out: pTGI (converted)): 37.2 µM
- GI50 [5]: 20.9 µM
- CC50 [5, 31]: > 100 µM
- TGI ([5]; read-out: pTGI (converted)): 83.2 µM
- GI50 [6]: 15.8 µM
- LC50 [6]: > 100 µM
- TGI ([6]; read-out: pTGI (converted)): > 100 µM
- GI50 [7]: 13.8 µM
- CC50 [7, 31]: > 100 µM
- TGI ([7]; read-out: pTGI (converted)): 57.5 µM
- GI50 [8]: 5.89 µM
- CC50 [8, 31]: 53.7 µM
- TGI ([8]; read-out: pTGI (converted)): 20 µM
- GI50 [9]: 10.2 µM
- LC50 (50% net cell kill) [9]: > 100 µM
- TGI ([9]; read-out: pTGI (converted)): > 100 µM
- GI50 [10]: 20 µM
- CC50 [10, 31]: > 100 µM
- TGI ([10]; read-out: pTGI (converted)): > 100 µM
- GI50 [11]: 7.41 µM
- LC50 [11]: 72.4 µM
- TGI ([11]; read-out: pTGI (converted)): 24.5 µM
- GI50 [12]: 3.47 µM
- CC50 [12, 31]: > 100 µM
- TGI ([12]; read-out: pTGI (converted)): 15.5 µM
- growth at 100 µM [13]: 12%
- GI50 [14]: 19.1 µM
- CC50 [14, 31]: > 100 µM
- TGI ([14]; read-out: pTGI (converted)): 60.3 µM
- GI50 [15]: 13.8 µM
- LC50 [15]: > 100 µM
- TGI ([15]; read-out: pTGI (converted)): 51.3 µM
- GI50 [16]: 9.33 µM
- LC50 (concentration causing 50% net cell death) [16]: > 100 µM
- TGI ([16]; read-out: pTGI (converted)): 47.9 µM
- GI50 [17]: 38.9 µM
- CC50 [17, 31]: 91.2 µM
- TGI ([17]; read-out: pTGI (converted)): 58.9 µM
- GI50 [18]: 13.5 µM
- LC50 [18]: > 100 µM
- TGI ([18]; read-out: pTGI (converted)): 52.5 µM
- growth at 100 µM [19]: 0%
- GI50 [20]: 21.4 µM
- CC50 [20, 31]: > 100 µM
- TGI ([20]; read-out: pTGI (converted)): 95.5 µM
- GI50 [21]: 2.95 µM
- CC50 [21, 31]: > 100 µM
- TGI ([21]; read-out: pTGI (converted)): 27.5 µM
- GI50 [22]: 23.4 µM
- CC50 [22, 31]: > 100 µM
- TGI ([22]; read-out: pTGI (converted)): 61.7 µM
- GI50 [23]: 10.7 µM
- LC50 (50% net cell kill) [23]: > 100 µM
- TGI ([23]; read-out: pTGI (converted)): 33.9 µM
- GI50 [24]: 16.6 µM
- CC50 [24, 31]: > 100 µM
- TGI ([24]; read-out: pTGI (converted)): 53.7 µM
- GI50 [25]: 7.59 µM
- LC50 [25]: > 100 µM
- TGI ([25]; read-out: pTGI (converted)): 33.9 µM
- GI50 [26]: 32.4 µM
- CC50 [26, 31]: > 100 µM
- TGI ([26]; read-out: pTGI (converted)): > 100 µM
- GI50 [27]: 24.5 µM
- CC50 [27, 31]: > 100 µM
- TGI ([27]; read-out: pTGI (converted)): > 100 µM
- GI50 [28]: 7.08 µM
- LC50 [28]: > 100 µM
- TGI ([28]; read-out: pTGI (converted)): 35.5 µM
- GI50 [29]: 1.51 µM
- CC50 [29, 31]: 9.77 µM
- TGI ([29]; read-out: pTGI (converted)): 3.8 µM
- GI50 [30]: 12.3 µM
- CC50 [30, 31]: 60.3 µM
- TGI ([30]; read-out: pTGI (converted)): 26.9 µM
